Data on 167 variants can be found in the RNAGym collection of RNA variant scans (doi:10.1126/science.aae0568).

B1: tRNA (parent)
chain: GUUCCGUUGGCGUAAUGGUAACGCGUCUCCCUCCUAAGGAGAAGACUGCGGGUUCGAGUCCCGUACGGAACG

This sample holds only a part of the variants without activity.

The variants in this data set derive from B1. The experiment in a line: yeast fitness relative to wild type (ratio to wild type); higher = fitter; tRNA-Arg(CCU), competitive growth, 37 C, YPD. In outline: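 For this measurement, the tRNA-Arg(CCU) gene was varied by chemical synthesis at a 3% per-site mutation rate across 69 sites, and each variant was placed at the native genomic locus in Saccharomyces cerevisiae. The pooled strains went through a 24-hour competition in YPD at 37°C in six parallel replicates, with amplicons from start and end populations read by 100-nucleotide paired-end sequencing. Darwinian fitness relative to wild type followed from the change in each genotype's frequency. Genotypes needed ≥ 100 starting reads, and estimates < 0.5 were set to 0.5.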
Take C4A U7A U8A U35C C60A: the yeast fitness was at most 0.5.
With U3C A69U, the yeast fitness was 1.03.
With G12A G18C C29U A57C A65C, the yeast fitness was at most 0.5.
Turning to U13C G48A C62A, the yeast fitness turned out to be 0.689.
For the variant A37G G58C, the yeast fitness was 0.719.
With U28A U32G C55G, the yeast fitness worked out at 0.505.
U3C C11G C34G A36C G52A C60G: the yeast fitness was at most 0.5.
The value for C4A G23C C24U A65G was 0.556; that for G6A U32A was 0.809.
The value for C22G G68A was 0.813; that for U7A C11U A36U A57C was at most 0.5; that for G9A A15U U59A A65C was 0.654.
For U3G C5G G10A C30G C31G C49A C60U G67A, the yeast fitness is at most 0.5.
Take G10C U16C C22A C33A: the yeast fitness is at most 0.5.
Turning to G6C U28C A36C G51A C66A, the yeast fitness is at most 0.5.
The value for A14C U19A was 0.602.
As for U2G G10A, the yeast fitness was determined as 0.697.
As to C4G G10C C34U C46G, the yeast fitness was at most 0.5.
A45C U47C U64C A65C: the yeast fitness amounted to 0.725.
For the variant C5U G9A A37C C60U G67A, the yeast fitness was at most 0.5.
The value for A20U C33U was 0.675; that for U28C G58C was 0.912; that for G12C U19G A20C A21C C31U C61A was at most 0.5.
For the variant C5U C22G C29G A69U, the yeast fitness was at most 0.5.
Take G6A C22A C29U: the yeast fitness is at most 0.5.
On to G9A G51C G52C, for which the yeast fitness was at most 0.5.
The value for U2G A14U A21C A36C C49A A65G C66G was at most 0.5; that for C4U G10A A15C A57C C66G was at most 0.5; that for U2A A36G A45C G68C was at most 0.5.
In the case of U2A U32C A36G, the yeast fitness was 0.736.
Regarding A14U C30U, the yeast fitness came to 0.558.
For the variant G39A A43C, the yeast fitness was found to be 0.796.
As for C22A C24G A65U A69C, the yeast fitness was at most 0.5.
Take C5U G18C C22A G51C: the yeast fitness amounted to 0.562.
Turning to U2G A42U U47A, the yeast fitness was found to be 0.738.
Consider C11G C24U A45C C55U, for which the yeast fitness was at most 0.5.
As to C4A G41A A42C G50C A70G, the yeast fitness is at most 0.5.
For the variant U26A C30A, the yeast fitness was found to be 0.768.
In the case of C22G A36C G68C, the yeast fitness was at most 0.5.
On to A15U G44A G58A G68C, for which the yeast fitness was at most 0.5.
In the case of G17A G25C A65U, the yeast fitness worked out at 0.625.
Take G10C U26A A70U: the yeast fitness is 0.622.
For the variant G48A G56U G58A, the yeast fitness is at most 0.5.
For the variant U7G C55G, the yeast fitness was 0.655.
As for C34G A45G U59G, the yeast fitness is at most 0.5.
Turning to C11A G17A, the yeast fitness worked out at 0.579.
Consider C22U U47G, for which the yeast fitness is 0.611.
Regarding U2C C5A A40G, the yeast fitness stood at 0.563.
As to G10A G17C C31U C55U C60A, the yeast fitness was at most 0.5.
Regarding G10A C49A G67A, the yeast fitness is at most 0.5.
As for C4G C46A, the yeast fitness was 0.915.
For A43U G51A, the yeast fitness stood at 1.
In the case of U35A A36U C61U, the yeast fitness was at most 0.5.
As for G48C G51C, the figure is 0.591; as for G10A G17C C30G C33G C61A A65U, at most 0.5; as for A45C G50C, 0.604.
As to C33G U47A G67C A69U, the yeast fitness was at most 0.5.
As for A21G C49U U59G, the yeast fitness came out at 0.619.
As for C24U G58A, the yeast fitness worked out at 0.988.
On to A40U A65G, for which the yeast fitness was 1.01.
For G25C C34U A40G U54A A65G, the yeast fitness was found to be 0.582.
For A15C A70C, the yeast fitness was 0.751.
C4G C30A A45U C55U: the yeast fitness was at most 0.5.
As for U7C C49U, the figure is 0.873; as for C29U C66G A70C, at most 0.5; as for G9A U26G C30A, 0.636.
The value for A15U C22G C31U G50A was at most 0.5; that for A21C C60G C62G A70C was at most 0.5.
As for U3A A21C C24G G68A, the figure is at most 0.5.
Consider A15G A45U A70U, for which the yeast fitness was 0.692.
C27G A65C A70C: the yeast fitness is 0.53.
As to U19C C61G, the yeast fitness is 0.691.
Take U3G C31U C49U: the yeast fitness came to 0.681.
The value for C4A U8C G51C was at most 0.5; that for C24A C30U A45G A57U was 0.6.
Take G10C U19A C31G A42G: the yeast fitness was found to be 0.627.
Regarding G10C U13A C31A, the yeast fitness is 0.594.
Turning to C49U G67C, the yeast fitness worked out at 0.851.
Regarding C11A G52C C66U A69C, the yeast fitness is at most 0.5.
Regarding U2G C31U G48C G67C, the yeast fitness turned out to be 0.702.
Turning to C22U U26A G67C, the yeast fitness is at most 0.5.
Turning to C11A U35A C61U C62U C66A, the yeast fitness is at most 0.5.
On to C5U C22A U32A C60G, for which the yeast fitness is at most 0.5.
For the variant U26G U28A A43G C49U C61U G67A, the yeast fitness is at most 0.5.
With U8C C55U, the yeast fitness was 0.754.
As to C24U A42C, the yeast fitness turned out to be 0.994.
As for G10C A36U G41A C66U A70C, the figure is at most 0.5.
The value for G12A G25A C60A was at most 0.5; that for G6C G51A G58A was 0.652; that for G10C A21C C27A C34A was at most 0.5.
With U19A C29G U54C, the yeast fitness was at most 0.5.
As for C24A C27A U28A G67U, the yeast fitness is at most 0.5.
As to C5U G17C C30A G50A C66G, the yeast fitness is at most 0.5.
As for C33U G44A C61U, the figure is 0.675.
As for U8C U19C, the yeast fitness worked out at 0.978.
On to C66G G67U, for which the yeast fitness turned out to be 0.63.
Take C27G C34G A37U: the yeast fitness was at most 0.5.
For the variant U13G A42U C55U C62G A70C, the yeast fitness came to 0.525.
C22A U35G: the yeast fitness is 0.631.
In the case of C5A C11U G44C C49U, the yeast fitness was 0.53.
For A40U G48A C60A U64C A69C, the yeast fitness is at most 0.5.
Regarding G44A U47C, the yeast fitness worked out at 0.979.
G39C A43G G44C A45U C49G G67C: the yeast fitness is 0.558.
As to U3G C11G A15C C60U, the yeast fitness was at most 0.5.
The value for C27A G39C A57U A70U was at most 0.5; that for A14U A37C C46U C61G was at most 0.5; that for A37U A42G A45U G67C was at most 0.5.
Regarding U7C U26A, the yeast fitness is 0.777.
For the variant U3G C4G A70C, the yeast fitness was at most 0.5.
C5G A14U A20U G41A A57G: the yeast fitness was at most 0.5.
On to G12C G18C G25A C66U, for which the yeast fitness was at most 0.5.
The value for G17C A20U C66A was at most 0.5; that for C22U A40G was 0.834.
As to C29A G56C A57U, the yeast fitness was 0.583.
In the case of G52A G63C, the yeast fitness worked out at 0.652.
In the case of C31A A40C G52A G68C, the yeast fitness was at most 0.5.
In the case of G25C U53A C55U, the yeast fitness is at most 0.5.
Regarding U35G G48C C66U, the yeast fitness is at most 0.5.
On to U3C G48C, for which the yeast fitness was 0.817.
For the variant C60G G67A, the yeast fitness is 0.584.
In the case of C27U C46U A57G, the yeast fitness was 0.679.
For the variant G9C A65C, the yeast fitness stood at 0.67.
As for U32C A40G G41A, the yeast fitness was at most 0.5.
G10A U19C G48A C49G A69U: the yeast fitness worked out at 0.594.
With G39C C49A, the yeast fitness turned out to be 0.664.
Regarding G17A A21G U28G, the yeast fitness was determined as 0.608.
As for G9C A15C C34G C66A A69C, the figure is at most 0.5.
Regarding U7A C29A, the yeast fitness came to 0.73.
G10C A37C A43U: the yeast fitness is at most 0.5.
As for U7G C29G C46U A65U, the figure is at most 0.5.
As to G44A C49G A70U, the yeast fitness was at most 0.5.
In the case of A15G C24A U64C, the yeast fitness is at most 0.5.
The value for G10C U13A C31A C62U was at most 0.5.
For U8A A40G C61G, the yeast fitness was at most 0.5.
On to C4A C11G, for which the yeast fitness was 0.769.
The value for C11G G12A C24A C30G G44C C61G was at most 0.5.
On to U7G U8C A70U, for which the yeast fitness was found to be 0.588.
On to C4U U7G C34G G51A, for which the yeast fitness was at most 0.5.
Regarding C5U G23A A69U, the yeast fitness was at most 0.5.
Take C4U G12A: the yeast fitness worked out at 1.11.
For the variant G9C G56C, the yeast fitness was determined as 0.514.
On to C29G U32A U47C C62A, for which the yeast fitness was at most 0.5.
Regarding C27U A36C A42U C46U C62U G63A, the yeast fitness was at most 0.5.
Regarding U2A C5A G56C, the yeast fitness is 0.56.
Take A15C U35C U47C: the yeast fitness is at most 0.5.
In the case of C11U A45U A65U, the yeast fitness worked out at 0.82.
In the case of A21C U26G, the yeast fitness is 0.642.
A14C A45G: the yeast fitness was found to be 0.611.
The value for A57U C62A was 0.629.
Consider G41A G52U U64A G68A, for which the yeast fitness was 0.622.
On to G41A A65C, for which the yeast fitness stood at 0.67.
Take C27U C33U A40C A57G C66U: the yeast fitness is at most 0.5.
For the variant A45G U47C G48C U59A, the yeast fitness came out at 0.576.
A20U A45U A69U: the yeast fitness came to 0.726.
Consider G9A G12C G17A C22G C30U C34G C49U U59G, for which the yeast fitness is at most 0.5.
For the variant C34U C46G C62U, the yeast fitness came to 0.549.
Turning to G9A C27G U35A, the yeast fitness is at most 0.5.
As for C24A C30U, the yeast fitness was 0.538.
For G10C A21U G23C G56A C61A A65G, the yeast fitness worked out at 0.567.
Consider C22G A36C U47A, for which the yeast fitness stood at 0.552.
Consider C24A A40C A69C, for which the yeast fitness was at most 0.5.
Take U13C A36G C46A C49A: the yeast fitness is at most 0.5.
On to G9C U54G, for which the yeast fitness came to 0.605.
Regarding U3C A40U C49A C62A, the yeast fitness is at most 0.5.
As for U3C U8C U13C, the yeast fitness was 0.548.
As for A15C G17C, the figure is 0.62.
Take C5U C11U A20U: the yeast fitness was 0.561.
